Measured values taken from publication PMC5010991 (Molecular cancer therapeutics, 2016).

Experiments:
T98G cells [1] = assay: Cell number using WST-1; assay type: cell-based, human; conditions: for reduction of cell number: T98G, 10 µM, WST-1
How it was run: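 T98G cells (ATCC, STR-authenticated, under 6 months in culture) grown in DMEM or RPMI with 10% FBS, 100 U/mL penicillin and 100 µg/mL streptomycin at 37°C, 5% CO2. Cells exposed to test compound at 10 µM, with nocodazole or paclitaxel (10 µM each) run in parallel. Cell number followed over 72 hrs by WST-1 per kit protocol. Mean ± SEM of at least 3 independent experiments.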

bovine brain tubulin = assay: Cell-free MT assembly assay with purified tubulin; assay type: biochemical
T98G cells [2] = assay: Live cell imaging of EB3-GFP on assembling MTs; assay type: cell-based, human; conditions: nocodazole 1 µM, by 15 min
How it was run: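 T98G cells transfected with EB3-GFP and RFP-CenpB to mark growing MT plus ends and centromeres. Treated with test compound (0.5 or 3 µM) or nocodazole (1 µM). Movies of 30 sec at 500 ms intervals were taken on a deconvolution microscope starting 10 min after drug addition. Images were deconvolved, and MT assembly rates were tracked in interphase cells.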

[3] = system: MDA-MB-231 breast cancer cells; assay: Viability of positive-control breast cancer cells; assay type: cell-based; conditions: MDA-MB-231, by 72 hrs

## COC(=O)Nc1nc2ccc(C(=O)c3cccs3)cc2[nH]1 [nocodazole]
T98G cells [1]; 12 hrs
  reduction of cell number: 10–15%
T98G cells [1]; 72 hrs
  reduction of cell number: 34%
Bovine brain tubulin
  level of free tubulin: triggered an increase the free tubulin
T98G cells [2]
  assembling MTs in live cells: abolished all assembling MTs

## Z-DEVD-FMK
T98G cells [1]; Z-DEVD-FMK 10 µM, 15 min preincubation, ST-11 10 µM
  effect of caspase-3 inhibition on the antineoplastic action of ST-11: blocked the antineoplastic action of ST-11

## CC(=O)O[C@H]1C(=O)[C@@]2(C)[C@H]([C@H](OC(=O)c3ccccc3)[C@]3(O)C[C@H](OC(=O)[C@H](O)[C@@H](NC(=O)c4ccccc4)c4ccccc4)C(C)=C1C3(C)C)[C@]1(OC(C)=O)CO[C@@H]1C[C@@H]2O [paclitaxel]
T98G cells [1]; 12 hrs
  reduction of cell number: 10–15%
T98G cells [1]; 72 hrs
  reduction of cell number: inactive
Bovine brain tubulin
  level of free tubulin: decrease in free tubulin levels
[3]
  viability: reduced the viability
